Compound activity from PubChem.
Redox H2O2 prof: compounds producing H2O2 with reducing agent – biochemical, NIH compound library profiling, artefact control for MLSCN library redox annotation, primary screen; DTT-dependent redox cycling H2O2, phenol red/HRP absorbance; 100% = 100 µM peroxide control, 0% = buffer; activation, % at 10 µM; hit rate 0.03% among 200,000; AID 878;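 active = activation of at least 50% relative to the plate's high and low controls in the primary single-dose screen; inactive = activation below 50%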;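 note: compound incubated with DTT at 0.8 mM final as the reducing agent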
G6PDH counter: inhibits Leuconostoc G6PDH, flagging false hits in G6PDH-based assays. Purified L. mesenteroides G6PDH, diaphorase/resazurin coupled fluorescence, 45 min. inhibition, % at 5 µM. hit rate 0.12% among 200,000
Diaph inh CS: inhibits diaphorase or chemically oxidizes, flagging diaphorase assay artifacts; diaphorase resazurin-to-resorufin fluorescence, NADH, 16 min; bacterial (C. kluyveri) enzyme, not human; inhibition, % at 20 µM; hit rate 0.69% among 190,000;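 active = primary screen inhibition at 20 µM above a set limit, cut at about 50% in these data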
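Assay system: diaphorase enzyme from Clostridium kluyveri. Quantity: enzyme working solution with 0.14 U/mL diaphorase. Schedule: reaction incubation of 16 min at room temperature. Technique: resorufin fluorescence, excitation 544 nm, emission 590 nm. Controls: No-NADH positive control and DMSO neutral control.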
Diaph act CS: activates diaphorase or chemically reduces, flagging diaphorase assay artifacts; activation factor at 20 µM; AID 1229; Diaphorase/resazurin coupled assay, resorufin fluorescence, 16 min; hits give high values; 1 = vehicle wells, 0 = NADH-free wells; hit rate 0.005% among 190,000;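 active = diaphorase activity raised at least twofold by the compound at 20 µM; inactive = activation factor below 2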
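test system = bacterial diaphorase enzyme (C. kluyveri) | quantity = enzyme 0.07 U/mL final | reagent = NADH substrate 0.114 mM plus resazurin dye 0.1 mM, final | incubation = 16 min enzyme reaction, ambient temperature | buffer or medium = HEPES pH 7.4 buffer with MgCl2 and Tween 20 | signal = fluorescence of resorufin, 544 nm excitation, 590 nm emission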
L major viab: reduces viability of Leishmania major promastigotes; hit rate 9% among 200,000; inhibition, % at 10 µM; resazurin fluorescence viability; AID 1063;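 note: promastigotes grown with compound for 44 hours at 28 °C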
PfG6PD inh: PfG6PD (Plasmodium falciparum) enzyme inhibition | hit rate 0.78% among 350,000 | AID 504690 | PfGluPho enzyme, NADPH resazurin-diaphorase fluorescence | inhibition, % at 20 µM;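 active = inhibition reaching at least a set limit at 20 µM in the primary screen, cut at about 59% in these data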
Of the large screens only hits and unclear results are named; the others gave an inactive call. Many of the other results were omitted from the sample, so hits are more common in it than they were. Cut-off read from the data, not from the text of the source, unless noted: active = inhibition above about 50%; inactive = the rest.

Cc1cccc(-n2cnc(C(=O)N/N=C/c3ccccc3)c2)n1	none
N=c1c(-c2nc3ccccc3[nH]2)cc(C(=O)c2cccs2)nn1-c1ccccc1	L major viab 100
COc1cccc(C(=O)Oc2ccccc2/C=C\C(=O)c2cc3ccccc3o2)c1	L major viab 100
COc1ccc(OC)c(-c2cc(C(=O)Nc3c(C)nn(Cc4ccccc4)c3C)no2)c1	none
O=C(c1ccc2c(c1)OCO2)C1CCCN(Cc2cccc(C(F)(F)F)c2)C1 (centres undefined)	none (no result: Redox H2O2 prof, G6PDH counter, Diaph inh CS, Diaph act CS, L major viab)
CC(C)CC(C(=O)NC1CCCC1)N(Cc1cccs1)C(=O)c1snc(C(N)=O)c1N (centres undefined)	L major viab 93
C1CN(CC23CC4CC(CC(C4)C2)C3)CCO1	L major viab 80.7
Cn1c(SCC(=O)N2CCCc3ccccc32)nnc1-c1ccccc1	none
C/C(=N\NC(=O)c1c[nH]c2ccccc12)c1ccccn1	L major viab 100.5
CC(C)n1c(CSCc2ccc(Cl)cc2Cl)n[nH]c1=S	none
Cc1ccc(C(=O)N2CCN3C(=O)c4ccccc4C23c2ccccc2)cc1 (centres undefined)	L major viab 54
O=C(COC(=O)C(Cc1ccccc1)NC(=O)c1ccc(Cl)cc1)c1ccc(Cl)cc1 (centres undefined)	L major viab 54
Cc1ccc(-c2nnc(NC3CCCC3)s2)cc1	none (no result: Redox H2O2 prof, G6PDH counter, Diaph inh CS, Diaph act CS, L major viab)
CCC(C)(C)C(=O)Nc1ncc(S(=O)(=O)c2ccc([N+](=O)[O-])cc2)s1	L major viab 81
CCN1CCN(CC(O)COc2ccc(Cl)cc2)CC1 (centres undefined)	L major viab 89
Cc1[nH]n(C(N)=S)c(=O)c1N=Nc1ccc2ccccc2c1	none
C=CCn1c(SCC)nc2sc3c(c2c1=O)CCc1ccccc1-3	none
CCn1c(=O)oc2cc(NC(=O)CCl)ccc21	L major viab 69.6
COCCNCCCCOc1ccc(Br)cc1C	L major viab 100
Clc1ccc(CNCC2CCCO2)cc1 (centres undefined)	none (no result: Redox H2O2 prof, G6PDH counter, Diaph inh CS, Diaph act CS, L major viab)
CCC1(CC)Cc2ccccc2C(=O)N1	none (no result: Redox H2O2 prof, G6PDH counter, Diaph inh CS, Diaph act CS, L major viab)
COc1cccc(C(=O)C2CCCN(Cc3cccc(-n4cccn4)c3)C2)c1 (centres undefined)	none (no result: Redox H2O2 prof, G6PDH counter, Diaph inh CS, Diaph act CS, L major viab)
COc1cc2nc(SCc3ccc(Cl)cc3Cl)n(Cc3cccs3)c(=N)c2cc1OC	none
COc1cc(S(=O)(=O)N2CCN(Cc3ccc4c(c3)OCO4)CC2)c(C)cc1C	none
C=C(C)C1CCC(C)=C1COC(=O)Nc1ccccc1 (centres undefined)	L major viab 96
Cc1ccc(S(=O)(=O)N2CCN(c3ccc(C(=O)N4CCOCC4)cc3[N+](=O)[O-])CC2)cc1	L major viab 61
Cc1ccc(S(=O)(=O)N(C)c2ccc(OCC(=O)Nc3nc4ccccc4s3)cc2)cc1	L major viab 98
COc1cccc(-n2c(CN3CCN(Cc4ccccc4)CC3)nc3ccc([N+](=O)[O-])cc3c2=O)c1	L major viab 76.5 (no result: PfG6PD inh)
N#CCCN(C(=O)COC(=O)c1ccc(CNS(=O)(=O)c2ccc(F)c(Cl)c2)cc1)c1ccc(F)cc1	L major viab 97
CCOC(=O)C1=C(N)Oc2cc(O)ccc2C1c1cccnc1 (centres undefined)	L major viab 92
O=C(NCCc1ccccc1)C1CCN(C(=O)c2ccc(F)cc2)CC1	none (no result: Redox H2O2 prof, G6PDH counter, Diaph inh CS, Diaph act CS, L major viab)
O=C(O)CCNc1cc2ccccc2cc1C(=O)O	Diaph inh CS 65
Cn1nnnc1SC(C(=O)Nc1cccc(C(F)(F)F)c1)c1ccccc1 (centres undefined)	L major viab 62
